Tests used:
Plasmodium falciparum [1] = assay: Inhibition of Plasmodium falciparum choline kinase at 150 uM in presence of 250 uM ATP
Plasmodium falciparum [2] = assay: Inhibition of Plasmodium falciparum choline kinase at 50 uM in presence of 250 uM ATP
Plasmodium falciparum [3] = assay: Inhibition of Plasmodium falciparum choline kinase at 150 uM in presence of 100 uM ATP
Plasmodium falciparum [4] = assay: Inhibition of Plasmodium falciparum choline kinase at 50 uM in presence of 100 uM ATP
Plasmodium yoelii [5] = assay: Antimalarial activity against intraperitoneal inoculated Plasmodium yoelii N67 in Swiss mice (Mus musculus) at 20 mg/kg intraperitoneal dose on day 4; format: functional, organism-based; design: dose 20 mg/kg; conditions: N-67
In short: (§1)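 P. yoelii N-67 in Swiss mice (22 ± 2 g, five per group), 1 × 10^5 parasitized RBC i.p. on day 0. Aqueous suspension given i.p. (0.20 ml) from 6 h post-inoculation, days 0–3. Day-4 parasitemia from Giemsa smears; % suppression = [(C − T)/C] × 100 on group means vs vehicle.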

Plasmodium falciparum [6] = assay: Inhibition of Plasmodium falciparum NF54 trophozoite at 10 uM; format: functional, organism-based
In short: (§2)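 Sorbitol-synchronized NF-54 at 0.5% ring parasitemia, 1% hematocrit. Rings (0 h), trophozoites (24 h) or schizonts (36 h) exposed 8 h in CRPMI, then washed out. [3H]hypoxanthine (0.7 μCi/well) added at 24, 48 or 60 h respectively; harvest at 72 h and scintillation count. Read against stage-matched DMSO control; three experiments in triplicate.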

Plasmodium falciparum [7] = assay: Inhibition of Plasmodium falciparum NF54 ring stage at 30 uM; format: functional, organism-based; in short: as §2
Plasmodium yoelii [8] = assay: Antimalarial activity at day 4 against intravenously inoculated Plasmodium yoelii N67 in Swiss mice (Mus musculus) at 20 mg/kg intraperitoneal dose; format: functional, organism-based; design: dose 20 mg/kg; conditions: N-67
In short: (§3)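 P. yoelii N-67 in Swiss mice (22 ± 2 g, five per group), 1 × 10^4 parasitized RBC i.v. on day 0. Aqueous suspension given i.p. (0.20 ml) from 6 h post-inoculation, days 0–3. Day-4 parasitemia from Giemsa smears; % suppression = [(C − T)/C] × 100 on group means vs vehicle.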

Plasmodium falciparum [9] = assay: Growth inhibition of schizont Plasmodium falciparum NF54 at 10 uM; format: functional, organism-based; in short: as §2
Plasmodium yoelii [10] = assay: Antimalarial activity against intraperitoneal inoculated Plasmodium yoelii N67 in Swiss mice (Mus musculus) at 10 mg/kg intraperitoneal dose on day 4; format: functional, organism-based; design: dose 10 mg/kg; conditions: N-67; in short: as §1
Plasmodium yoelii [11] = assay: Antimalarial activity against intravenously inoculated Plasmodium yoelii N67 in Swiss mice (Mus musculus) at 10 mg/kg intraperitoneal dose on day 4; format: functional, organism-based; design: dose 10 mg/kg; conditions: N-67; in short: as §3
Plasmodium yoelii [12] = assay: Antimalarial activity against intravenously inoculated Plasmodium yoelii N67 in Swiss mice (Mus musculus) at 5 mg/kg intraperitoneal dose on day 4; format: functional, organism-based; design: dose 5 mg/kg; conditions: N-67; in short: as §3
Plasmodium falciparum [13] = assay: Inhibition of Plasmodium falciparum choline kinase
In short: (§4)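 Purified recombinant PfCK (5 μg; Ni-NTA affinity plus gel filtration) incubated at 37°C for 45 min in 100 mM Tris-Cl pH 8.8, 5 mM ATP, 6 mM MgCl2, 250 μM [methyl-14C]choline (5.6 mCi/mmol). Stopped with Dowex-50W slurry; [14C]phosphocholine in supernatant counted by scintillation. DMSO control = 100%. Three experiments in triplicate.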

Plasmodium yoelii [14] = assay: Antimalarial activity against intraperitoneal inoculated Plasmodium yoelii N67 in Swiss mice (Mus musculus) at 5 mg/kg intraperitoneal dose on day 4; format: functional, organism-based; design: dose 5 mg/kg; conditions: N-67; in short: as §1
Plasmodium falciparum [15] = assay: Inhibition of Plasmodium falciparum choline kinase at 100 uM; in short: as §4
Plasmodium falciparum [16] = assay: Inhibition of Plasmodium falciparum NF54 as [3H]hypoxanthine uptake at 10 uM; format: functional, organism-based
In short: (§5)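 Asynchronous P. falciparum NF-54 in human B+ erythrocytes (1% hematocrit, 0.5–0.7% parasitemia) exposed to compound (DMSO stock diluted in RPMI) for 48 h. Then washed and pulsed 48 h with [3H]hypoxanthine 0.7 μCi/well. Harvested on glass-fibre filters and counted by scintillation. % inhibition vs DMSO control; three experiments in triplicate.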

Plasmodium falciparum [17] = assay: Inhibition of phosphocholine biosynthesis in Plasmodium falciparum NF54 as intracellular free choline at 10 uM; format: functional, organism-based
In short: (§6)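 NF-54 culture (15% parasitemia, 5% hematocrit) treated 1 h at 37°C (90% N2, 5% CO2) and washed. Labelled 4 h with 40 μM [methyl-14C]choline (5.6 mCi/mmol). Cells lysed in 5% TCA with freeze-thaw; phosphatidylcholine counted in pellet. Ether-extracted supernatant split on Dowex-50W: phosphocholine unbound, free choline eluted with 1 N HCl. Compared with DMSO control.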

Plasmodium falciparum [18] = assay: Inhibition of phosphatidylcholine biosynthesis in Plasmodium falciparum NF54 as [methlyl-14C]choline uptake; format: functional, organism-based; in short: as §6
Plasmodium falciparum [19] = assay: Inhibition of Plasmodium falciparum NF54 as [3H]hypoxanthine uptake at 20 uM; format: functional, organism-based; in short: as §5
Plasmodium falciparum [20] = assay: Inhibition of choline kinase in Plasmodium falciparum NF54 assessed as incorporation of [methlyl-14C]choline into phosphocholine at 10 uM; in short: as §6

C[N+]1(C)CCOC(O)(c2ccc(-c3ccc(C4(O)C[N+](C)(C)CCO4)cc3)cc2)C1 (stereo unspecified)
inhibition (Plasmodium falciparum [1]): 18% | inhibition (Plasmodium falciparum [2]): 16% | inhibition (Plasmodium falciparum [3]): 18% | inhibition (Plasmodium falciparum [4]): 16%

hexadecyltrimethylammonium bromide
Activity (Plasmodium yoelii [5]): 77.2% | inhibition (Plasmodium falciparum [6]): 62% | inhibition (Plasmodium falciparum [7]): 33.3% | Activity (Plasmodium yoelii [8]): 83.7% | inhibition (Plasmodium falciparum [9]): 51% | Activity (Plasmodium yoelii [10]): 52.4% | Activity (Plasmodium yoelii [11]): 64.2% | Activity (Plasmodium yoelii [12]): 48.7% | Activity (Plasmodium falciparum [13]): Dose-dependent effect | Activity (Plasmodium yoelii [14]): 36.8% | inhibition (Plasmodium falciparum [15]): 60% | inhibition (Plasmodium falciparum [16]): 62% | inhibition (Plasmodium falciparum [17]): 42% | inhibition (Plasmodium falciparum [4]): 60% | Activity (Plasmodium falciparum [18]): Dose-dependent effect | inhibition (Plasmodium falciparum [19]): 81% | inhibition (Plasmodium falciparum [20]): 57%
